{"source": "paper PMC6430907", "about": "(Journal of Veterinary Internal Medicine, 2019)", "test_system": "dogs with compensated CHF caused by MMVD", "assay": "Urine output", "format": "in vivo, dog", "in_short": "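Crossover design in 7 male dogs with ACVIM stage C CHF from MMVD, treated in fixed order with a 2-week washout. Baseline UOP was measured at the end of a 1-h control period. […] UOP was log-transformed and analysed by linear mixed modelling (REML, least square differences).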", "data": [{"compound": "NS(=O)(=O)c1cc(C(=O)O)c(NCc2ccco2)cc1Cl", "note": "[FRUS, furosemide]", "values": [{"measurement": "increase in median UOP compared to baseline at maximal effect", "setting": "1 hour after treatment, median of 7 dogs", "value": 1246, "unit": "%"}, {"measurement": "change in urine output (UOP) from baseline", "setting": "BNP 5 μg/kg SC, FRUS 2 mg/kg SC, or both, 1, 2, 3 hours, 7 dogs", "value": "increased significantly"}, {"measurement": "time after treatment of maximal effect on UOP", "setting": "furosemide 2 mg/kg SC with or without BNP 5 μg/kg SC", "value": 1, "unit": "h"}]}]}
